# Measured values from ChEMBL document CHEMBL1138489, “Chalcones: a valid scaffold for monoamine oxidases inhibitors” (J Med Chem, 2009).
# Assays:
# [1] = target: T1, Amine oxidase [flavin-containing] B (Homo sapiens, UniProt P27338)
# T1 sequence (P27338 whole entry): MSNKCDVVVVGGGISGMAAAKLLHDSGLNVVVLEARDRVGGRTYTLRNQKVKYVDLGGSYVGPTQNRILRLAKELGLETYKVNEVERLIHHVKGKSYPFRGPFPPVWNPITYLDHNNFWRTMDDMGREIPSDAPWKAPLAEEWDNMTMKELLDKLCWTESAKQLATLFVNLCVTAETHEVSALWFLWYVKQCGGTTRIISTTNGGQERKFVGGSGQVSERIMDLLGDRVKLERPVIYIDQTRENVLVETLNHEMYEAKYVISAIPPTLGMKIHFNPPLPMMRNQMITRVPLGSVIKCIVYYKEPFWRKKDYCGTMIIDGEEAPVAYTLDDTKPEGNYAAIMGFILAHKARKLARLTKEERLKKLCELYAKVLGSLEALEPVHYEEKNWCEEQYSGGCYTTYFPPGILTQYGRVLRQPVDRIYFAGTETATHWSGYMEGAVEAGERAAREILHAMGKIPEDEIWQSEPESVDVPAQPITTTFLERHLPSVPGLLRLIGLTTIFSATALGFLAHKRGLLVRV
# [2] = target: T2, Amine oxidase [flavin-containing] A (Homo sapiens, UniProt P21397); assay: Inhibition of human recombinant MAO-A assessed as hydrogen peroxide production at 50 uM
# T2 sequence (P21397 whole entry): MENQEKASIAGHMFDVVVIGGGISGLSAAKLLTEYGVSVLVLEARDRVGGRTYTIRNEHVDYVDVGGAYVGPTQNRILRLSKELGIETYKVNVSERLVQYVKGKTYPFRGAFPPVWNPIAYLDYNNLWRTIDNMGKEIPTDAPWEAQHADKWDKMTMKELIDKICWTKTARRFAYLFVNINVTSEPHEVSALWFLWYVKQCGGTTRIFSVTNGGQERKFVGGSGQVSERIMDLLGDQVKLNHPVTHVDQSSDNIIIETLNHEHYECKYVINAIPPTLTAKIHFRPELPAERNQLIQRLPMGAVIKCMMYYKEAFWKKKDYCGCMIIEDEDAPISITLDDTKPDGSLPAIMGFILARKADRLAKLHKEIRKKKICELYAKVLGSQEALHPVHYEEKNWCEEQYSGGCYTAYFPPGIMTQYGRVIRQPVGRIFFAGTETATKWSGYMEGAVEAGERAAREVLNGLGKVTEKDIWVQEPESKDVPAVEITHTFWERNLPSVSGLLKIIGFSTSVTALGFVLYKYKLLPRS
# In short: (§1)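 Recombinant hMAO-A or hMAO-B microsomes came from baculovirus-infected BTI-TN-5B1-4 insect cells. Enzyme was set to 165 pmol p-tyramine/min (A 1.1 µg, B 7.5 µg protein). It was preincubated with compound in 0.05 M sodium phosphate, pH 7.4, for 15 min at 37 °C. Final 200 µM Amplex Red, 1 U/mL HRP and 1 mM p-tyramine started the reaction. H2O2 was read as resorufin fluorescence (ex 545/em 590 nm) over 15 min at 37 °C against vehicle controls.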
# [3] = species on record: Homo sapiens; assay: Selectivity index, ratio of inhibition of human recombinant MAO-A at 20 uM or 50 uM to IC50 for human recombinant MAO-B
# [4] = target: T2, Amine oxidase [flavin-containing] A; assay: Inhibition of human recombinant MAO-A assessed as hydrogen peroxide production at 20 uM
# In short: as §1
# [5] = target: T1, Amine oxidase [flavin-containing] B; assay: Inhibition of human recombinant MAO-B assessed as hydrogen peroxide production at 20 uM
# [6] = target: T2, Amine oxidase [flavin-containing] A; assay: Inhibition of human recombinant MAO-A assessed as hydrogen peroxide production at 1 mM
# [7] = target: T1, Amine oxidase [flavin-containing] B; assay: Inhibition of human MAO-B at 20 uM after repeated washing
# [8] = target: T1, Amine oxidase [flavin-containing] B; assay: Inhibition of human MAO-B at 20 uM before washing
# [9] = target: T1, Amine oxidase [flavin-containing] B; assay: Inhibition of human recombinant MAO-B assessed as hydrogen peroxide production at 1 mM
# In short: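 Microsomal recombinant hMAO-B (baculovirus-infected BTI-TN-5B1-4 insect cells; 7.5 µg protein) preincubated with drug in 0.05 M sodium phosphate, pH 7.4, 15 min, 37 °C. Started with (final) 200 µM Amplex Red, 1 U/mL horseradish peroxidase, 1 mM p-tyramine. H2O2 read as resorufin fluorescence (ex 545/em 590 nm) over 15 min at 37 °C. Vehicle controls; five experiments.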
# [10] = target: T1, Amine oxidase [flavin-containing] B; assay: Inhibition of human MAO-B at 5 uM after repeated washing
# [11] = target: T1, Amine oxidase [flavin-containing] B; assay: Inhibition of human MAO-B at 5 uM before washing
# [12] = target: T2, Amine oxidase [flavin-containing] A; assay: Inhibition of human recombinant MAO-A assessed as hydrogen peroxide production
Structure (SMILES),IC50 [1] [nM],Ratio IC50 [3],IC50 [4],further results
O=C(/C=C/c1ccc(Cl)cc1)c1ccc(O)cc1,31,> 1610,,IC50 [2]: Not Active
COc1ccc(/C=C/C(=O)c2ccc(OCC=C(C)C)cc2O)cc1,,,Not Active,IC50 [5]: Not Active
O=C(/C=C/c1ccc(Cl)cc1)c1ccc(OCc2ccccc2)cc1,,,Not Active,
O=C(/C=C/c1ccccc1)c1ccccc1 [CHALCONE],1410,> 14,Not Active,
CS(=O)(=O)c1ccc(C(=O)/C=C/c2ccc(Cl)cc2)cc1,470,> 43,Not Active,
CC(C)=CCOc1ccc(C(=O)/C=C/c2ccc(OCc3ccccc3)cc2)c(O)c1,,,Not Active,IC50 [5]: Not Active
CC(C)=CCOc1ccc(C(=O)/C=C/c2ccc(C)cc2)c(O)c1,1030,> 19,Not Active,
C#CCN(C)[C@H](C)Cc1ccccc1 [SELEGILINE],,,,IC50 [6]: Not Active
O=C(/C=C/c1ccc(Cl)cc1)c1ccccc1O,160,> 312,,IC50 [2]: Not Active
CC(C)=CCOc1ccc(C(=O)/C=C/c2ccccc2)c(O)c1 [CORDOIN],18800,> 1.1,Not Active,inhibition (INH) [7]: 58.51%; inhibition (INH) [8]: 54.32%
O=C(NCCN1CCOCC1)c1ccc(Cl)cc1 [MOCLOBEMIDE],,,,IC50 [9]: Not Active
C#CCN(C)CCCOc1ccc(Cl)cc1Cl [CLORGILINE],,,,IC50 [6]: Not Active
COc1ccc(C(=O)/C=C/c2ccc(Cl)cc2)cc1,54,> 370,Not Active,
O=C(/C=C/c1ccc(Cl)cc1)c1ccc(F)cc1O,71,> 704,,
COc1ccc(C(=O)/C=C/c2ccc(OCc3ccccc3)cc2)cc1,450,> 44,Not Active,
CC(C)=CCOc1ccc(C(=O)/C=C/c2ccc(Cl)cc2)c(O)c1,1250,> 16,Not Active,
COc1ccc(C(=O)/C=C/c2ccc(Cl)cc2)c(O)c1,,,,inhibition (INH) [10]: 60.26%; inhibition (INH) [11]: 59.13%
O=C(/C=C/c1ccc(Cl)cc1)c1ccc(O)cc1O,5.1,971,,inhibition (INH) [10]: 61.38%; IC50 [6]: Not Active; IC50 [12]: 4950 nM; inhibition (INH) [11]: 55.12%
O=C(/C=C/c1ccc(OCc2ccccc2)cc1)c1ccc(F)cc1,500,> 40,Not Active,
